Measurements published in article PMC4089878 (Molecular cancer therapeutics, 2013).

What was measured:
[1] = test system: ID1 protein in K562 cells; assay: Western blot of USP1 and ID1 protein levels in K562 cells; type: cell-based, human; conditions: for USP1 and ID1 protein levels: Western blot, 24 hrs (Pimozide 48 hrs)
K562 cells [2] = assay: Apoptosis; type: cell-based, human; conditions: 24 hrs (Pimozide 48 hrs)
K562 cells [3] = assay: Cytotoxicity / viable cell count in K562 leukemic cells; type: cell-based, human
K562 xenograft = assay: K562 mouse xenograft; type: in vivo, athymic nude mice; conditions: 15 mg/kg daily ip, nude mice
Procedure, shortened: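 Athymic nude mice aged 6–8 weeks were injected subcutaneously in the flank with 5 × 10^6 K562 cells mixed 1:1 with matrigel. At […] tumor size, mice received 15 mg/kg daily ip in 2% DMSO + 0.3% tartaric acid, or vehicle alone (n=10 per group). Tumor volume was calculated as width² × length/2 and compared by […] t-test.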

[4] = test system: primary human cord blood CD34+ cells; assay: Growth of normal cord blood CD34+ cells; type: cell-based; conditions: Supplementary figure 5
[5] = test system: MOLM14, OCI-AML3, U937 and SK-NO1; assay: Cytotoxicity in AML cell lines; type: cell-based, human; conditions: 24 hrs
K562 cells [6] = assay: Benzidine staining differentiation of K562 cells; type: cell-based, human; conditions: low dose, 5 days
[7] = test system: primary AML bone marrow and peripheral blood cells; assay: Cytotoxicity in primary AML patient cells; type: cell-based, human; conditions: 48-72 hrs
Procedure, shortened: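 Fresh bone marrow and peripheral blood were taken from AML patients, and mononuclear cells were harvested. These were cultured in triplicate with test compound or DMSO for 48–72 h, and viability was determined. Data come from 3 patient samples, shown as mean ± SEM.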

Ub-FANCD2 = assay: Western blot of Ub-FANCD2, Ub-FANCI, Ub-PCNA levels; type: cell-based, human; conditions: supplementary figure 6
U2OS-DRGFP cells = assay: DR-GFP homologous recombination reporter; type: cell-based, human; conditions: 24 h treatment
Procedure, shortened: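 U2OS-DRGFP cells carry a single chromosomally integrated copy of the HR substrate and were grown in DMEM with 10% FBS. DSBs were induced by I-SceI expression after plasmid transfection. After 24 h, cells were exposed to test compound for 24 h. The percentage of viable GFP-positive cells was measured by FACS and normalized to the solvent vehicle group.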

native USP1/UAF1 complex = assay: HA-Ub-VS competition assay on native USP1 in cell extracts; type: cell-based, human; conditions: K562 cells treated 24 hrs (SJB2-043 1 μM); Ub-Aldehyde 5 μM added to extract
Procedure, shortened: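 K562 cells were treated with test compound or DMSO for 24 h. Cell extracts were then incubated with 0.5 μM final HA-Ub-vinylsulfone for 45 min at 30 °C. As a control, an aliquot of untreated extract was pretreated with 5 μM ubiquitin-aldehyde before probe addition. Samples were immunoblotted with anti-HA and anti-USP1 antibodies.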

Sequence of native USP1/UAF1 complex (O94782 1-671 limits assumed): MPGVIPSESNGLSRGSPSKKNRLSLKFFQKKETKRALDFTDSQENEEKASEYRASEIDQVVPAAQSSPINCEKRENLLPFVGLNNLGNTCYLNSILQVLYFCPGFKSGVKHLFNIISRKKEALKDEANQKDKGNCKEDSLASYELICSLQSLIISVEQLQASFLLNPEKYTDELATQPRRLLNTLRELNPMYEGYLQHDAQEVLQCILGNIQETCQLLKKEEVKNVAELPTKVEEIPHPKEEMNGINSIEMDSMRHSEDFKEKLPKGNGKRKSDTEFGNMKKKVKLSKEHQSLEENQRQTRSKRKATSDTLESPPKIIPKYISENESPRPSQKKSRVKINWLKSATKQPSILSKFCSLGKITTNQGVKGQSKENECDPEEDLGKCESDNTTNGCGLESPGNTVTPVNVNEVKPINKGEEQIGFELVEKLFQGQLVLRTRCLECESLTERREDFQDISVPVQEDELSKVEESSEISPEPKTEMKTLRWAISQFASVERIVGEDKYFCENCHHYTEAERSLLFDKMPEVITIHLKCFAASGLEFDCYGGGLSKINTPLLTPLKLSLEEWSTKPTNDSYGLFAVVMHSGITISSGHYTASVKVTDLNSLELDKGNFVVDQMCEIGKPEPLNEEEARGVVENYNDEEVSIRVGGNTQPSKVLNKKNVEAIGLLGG
Sequence of native USP1/UAF1 complex (Q8TAF3 whole entry, further chain): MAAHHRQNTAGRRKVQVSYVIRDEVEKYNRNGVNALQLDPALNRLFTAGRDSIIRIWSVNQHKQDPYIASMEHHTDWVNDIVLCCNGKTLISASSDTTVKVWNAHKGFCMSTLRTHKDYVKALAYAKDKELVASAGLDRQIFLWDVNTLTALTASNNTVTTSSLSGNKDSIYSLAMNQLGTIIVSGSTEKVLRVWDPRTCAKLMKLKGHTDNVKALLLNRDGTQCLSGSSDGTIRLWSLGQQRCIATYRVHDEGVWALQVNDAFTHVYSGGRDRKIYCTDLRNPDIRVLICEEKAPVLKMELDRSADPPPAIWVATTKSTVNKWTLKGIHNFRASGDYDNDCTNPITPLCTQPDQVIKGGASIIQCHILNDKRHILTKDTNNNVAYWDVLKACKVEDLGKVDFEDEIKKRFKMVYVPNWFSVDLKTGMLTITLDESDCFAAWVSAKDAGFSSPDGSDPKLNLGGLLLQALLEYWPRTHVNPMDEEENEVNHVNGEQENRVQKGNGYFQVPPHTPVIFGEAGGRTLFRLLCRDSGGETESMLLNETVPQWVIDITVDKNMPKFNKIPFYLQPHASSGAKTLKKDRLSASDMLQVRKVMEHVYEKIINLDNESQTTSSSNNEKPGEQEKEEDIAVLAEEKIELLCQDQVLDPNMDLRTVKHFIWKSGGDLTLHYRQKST

O=c1[nH]c2ccccc2n1C1CCN(CCCC(c2ccc(F)cc2)c2ccc(F)cc2)CC1 [Pimozide, reference compound]
USP1 and ID1 protein levels [1]: promoted ID1 degradation
apoptosis of K562 cells (K562 cells [2]): induction of apoptosis
K562 cell growth (K562 cells [3]; 48 hrs): dose-dependent inhibition of K562 cell growth
tumor growth in K562 xenograft (K562 xenograft): modest inhibition of tumor growth
effect on normal human cord blood CD34+ cells [4]: tolerated at high micromolar doses

O=C1c2ccccc2C(=O)c2oc(-c3ccccc3)nc21 [SJB2-043]
USP1/ID1 degradation, time course ([1]; 2 μM, 18 hrs or 26 hrs): complete degradation of USP1/ID1
USP1 and ID1 protein levels [1]: dose-dependent decrease in USP1 levels and a concomitant degradation of ID1 protein
apoptosis of K562 cells (K562 cells [2]): induced apoptosis of K562 cells in a dose-dependent manner
EC50 (K562 cells [3]; read-out: EC50, decrease in the number of viable K562 cells, 24 hrs, ± 0.08 (95% Confidence Limits)): ~1070 nM
cytotoxicity in AML cell lines [5]: dose-dependent cytotoxicity and concomitant ID1 degradation
differentiation of K562 cells (K562 cells [6]): activated differentiation of K562 cells into hemoglobin-expressing erythroid cells
cytotoxicity on primary AML bone marrow and peripheral blood cells [7]: dose-dependent cytotoxicity
levels of Ub-FANCD2 / Ub-PCNA (Ub-FANCD2): increased the level of Ub-FANCD2
effect on normal human cord blood CD34+ cells [4]: did result in growth inhibition

O=C1c2ccccc2C(=O)c2oc(-c3cccnc3)nc21 [SJB3-019A]
potency relative to SJB2-043 in promoting ID1 degradation [1]: 5 times
potency relative to SJB2-043 in cytoxicity in K562 cells (K562 cells [3]; K562 cells): 5 times
gene conversion / HR activity (U2OS-DRGFP cells): decreased the HR activity
levels of Ub-FANCD2 / Ub-PCNA (Ub-FANCD2): increased the levels of Ub-FANCD2 and Ub-PCNA

Ub-aldehyde
Ub-VS labeling of native USP1 (native USP1/UAF1 complex): complete loss of USP1-Ub-VS conjugates
